Experimental findings from ChEMBL document CHEMBL4513216, “Probing the Open Global Health Chemical Diversity Library for Multistage-Active Starting Points for Next-Generation Antimalarials” (ACS Infect Dis, 2020) are described below.

The data set in a line: Toxicity liver stage against HepG2, at 10uM. Particulars: human, HepG2-A16-CD81EGFP cells; read-out: INHIBITION
It is filed as cell-based. Also noted: test concentration 10 uM, cell line HepG2-A16-CD81EGFP. The procedure, abridged: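 Uninfected HepG2-A16-CD81EGFP cells, 3 × 10^3 per well, 1536-well, plated on prespotted compound at 10 μM final, parasite-free screening media added to match infected plates; puromycin 10 μM positive, DMSO 0.5% negative; run in parallel with 48 h PbLuc assay at 37 °C, 5% CO2; viability by CellTiter-Glo luminescence, normalized to controls.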
With `CN(C)C(=O)CN1C[C@H]2CC[C@@H](C1)N(C(=O)CCn1cncn1)C2`, the cytotoxicity at 10 µM was -9.96%.

Regarding `CC(C)CC(NC(=O)c1cnn(C)c1)C(=O)Nc1cc[nH]n1` (centres undefined), the cytotoxicity at 10 µM is -3.38%.

Turning to `CCN(C(=O)c1nc2c(s1)CCCN2S(C)(=O)=O)C(C)C`, the cytotoxicity at 10 µM amounted to 3.99%.

As to `CSC1(CNC(=O)NC(C)c2ccc(F)c(F)c2)CCOCC1` (centres undefined), the cytotoxicity at 10 µM is 1.71%.

Regarding `CC(C)Nc1ncnc2c1CCN(Cc1ccoc1)CC2`, the cytotoxicity at 10 µM is 5.65%.

For the compound `COc1ccc(CNC[C@H]2COCc3nc4cc(F)ccc4n32)cn1`, the cytotoxicity at 10 µM stood at 0.734%.

Regarding `O=C(c1ccc[nH]1)N1CCN(CC2CCOc3ccccc3C2)CC1` (centres undefined), the cytotoxicity at 10 µM stood at 4.03%.

For `COCCOCC(=O)NC1CCN(c2ccccn2)CC1`, the cytotoxicity at 10 µM was -0.555%.

Regarding `CC(C)(CNc1ccc2ccc(F)cc2n1)NS(C)(=O)=O`, the cytotoxicity at 10 µM is -7.04%.

On to `Cc1nc(-c2c(C)noc2C)cc(C2CCN(S(=O)(=O)N(C)C)CC2)n1`, for which the cytotoxicity at 10 µM was 4.62%.

In the case of `CN(Cc1ccc2c(c1)OCCO2)Cn1nc(C(C)(C)C)ccc1=O`, the cytotoxicity at 10 µM was -12.4%.

As to `CCCNC(=O)NC(=O)CN(CC(C)O)c1ccccc1` (centres undefined), the cytotoxicity at 10 µM is -2.48%.

With `CCn1cc(C(=O)N(C)Cc2c(F)cccc2Cl)cn1`, the cytotoxicity at 10 µM was -4.66%.

For `COCCN1CCN(C(=O)c2cc(C(C)C)on2)[C@H]2CS(=O)(=O)C[C@H]21`, the cytotoxicity at 10 µM is -12%.

For `Cc1nc(C)n(CC2CN(c3nnc(C)c(C)c3C#N)CCO2)n1` (centres undefined), the cytotoxicity at 10 µM was -0.00964%.

For `CC(C)N(C)Cc1cncc2c1CCN(C1CCOCC1)C2`, the cytotoxicity at 10 µM stood at 5.88%.

For `COCCN1CCCC2(CCN(Cc3noc(C4CCCC4)n3)C2)C1=O` (centres undefined), the cytotoxicity at 10 µM was 3.96%.

Consider `COc1ccc(CCN2CCC(N3CCN(C)C3=O)CC2)cc1`, for which the cytotoxicity at 10 µM is -6.64%.

On to `COC(=O)c1ccc(N2CCN(C(=O)c3ccc(=O)n(C)c3)CC2)cc1`, for which the cytotoxicity at 10 µM was -43.9%.

`CCC(NC1CCN(S(C)(=O)=O)CC1)c1cccs1` (centres undefined): the cytotoxicity at 10 µM was found to be 0.125%.

Turning to `COc1cc(C)nc(N2CCN(C(=O)CCc3ccsc3)CC2)n1`, the cytotoxicity at 10 µM stood at 10%.

For the compound `CN(CC(=O)N1CCCC1)Cc1nc2c(cnn2C)c(=O)[nH]1`, the cytotoxicity at 10 µM was -1.38%.

As for `C=C(C)COc1cccc(CNCc2nc3ccccc3c(=O)[nH]2)c1`, the cytotoxicity at 10 µM is -40.9%.

For the compound `OC(CN1CCCCc2ccccc21)Cn1cccn1` (centres undefined), the cytotoxicity at 10 µM turned out to be 5.55%.

For the compound `Cc1cccc2c1nc1n2[C@@H](CNC(=O)c2ccncc2)COC1`, the cytotoxicity at 10 µM is 3.04%.

For `Cc1nc(CNC2(C(=O)OC(C)(C)C)CCCC2)oc1C`, the cytotoxicity at 10 µM was -0.457%.

As to `N#Cc1ccc(F)c(CN2CCCC2Cn2cncn2)c1` (centres undefined), the cytotoxicity at 10 µM turned out to be 8.21%.

Take `CCCn1nccc1NC(=O)CN1CCCC1c1c(C)nn(C)c1C` (centres undefined): the cytotoxicity at 10 µM is -2.7%.

On to `Cc1ncsc1CN(C)C(=O)CC1CCOc2ccccc21` (centres undefined), for which the cytotoxicity at 10 µM worked out at 20.2%.

As for `COc1ccc(-c2nc(C)cc(SCC(N)=O)n2)cc1`, the cytotoxicity at 10 µM was 5.64%.

Turning to `CNC(=O)C(CCSC)NC(=O)c1ccc2ccccc2n1` (centres undefined), the cytotoxicity at 10 µM was -1.35%.

As to `CC(C)CC(=O)N1CC[C@@H]2CN(CC(=O)N(C)C)S(=O)(=O)[C@@H]2CC1`, the cytotoxicity at 10 µM is 10%.

As for `O=C(c1ccc(-n2cncn2)cc1)N1CCN(c2cnccn2)CC1`, the cytotoxicity at 10 µM turned out to be 2.45%.

In the case of `CC(O)CN1CCN(C(=O)c2ccn(-c3ccc(F)cc3)n2)CC1` (centres undefined), the cytotoxicity at 10 µM was -6.11%.

For `O=C1CC(c2ccc(C(=O)O)cc2)c2ncn(-c3ccc(Cl)cc3)c2N1` (centres undefined), the cytotoxicity at 10 µM is -2.14%.

For `CC(NC(=O)NCCCn1cncn1)c1ccc(F)cc1` (centres undefined), the cytotoxicity at 10 µM is -9.92%.

On to `O=C(c1cnccn1)N1CCN2C[C@H](OCc3ccccn3)C[C@H]2C1`, for which the cytotoxicity at 10 µM was -0.746%.

Take `O=C(c1cscn1)N1CCc2ncnc(-c3cccnc3)c2CC1`: the cytotoxicity at 10 µM is -1.6%.

In the case of `CCN1CC(COC(=O)c2cccc(Br)c2)CC1=O` (centres undefined), the cytotoxicity at 10 µM was determined as 4.91%.
